TAAR1 antagonist: human TAAR1 antagonism; AID 624466; CHO RD-HGA16 TAAR1, Fluo-8 calcium fluorescence, antagonist; inhibition, % at 3 µM; Q96RJ0; 360,000 tested, 1.5% active;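 active = inhibition above a per-plate cutoff, the mean inhibition of test compounds on that plate plus 3 SD, cut at about 49% in these data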;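 note: 0% = DMSO plus EC80 beta-PEA response and 100% = DMSO alone without agonist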
Target sequence (Q96RJ0 whole entry, looked up): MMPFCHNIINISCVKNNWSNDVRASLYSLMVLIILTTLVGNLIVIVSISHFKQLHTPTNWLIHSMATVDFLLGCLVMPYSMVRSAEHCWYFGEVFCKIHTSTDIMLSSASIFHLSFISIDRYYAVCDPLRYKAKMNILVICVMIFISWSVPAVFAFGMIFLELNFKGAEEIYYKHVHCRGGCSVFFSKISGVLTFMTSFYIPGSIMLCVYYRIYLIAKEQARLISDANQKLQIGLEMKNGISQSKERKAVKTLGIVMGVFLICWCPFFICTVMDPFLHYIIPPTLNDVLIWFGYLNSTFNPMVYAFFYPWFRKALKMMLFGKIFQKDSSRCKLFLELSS
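test system = CHO RD-HGA16 cells bearing hTAAR1 | replication = singlicate | controls = DMSO-only wells and EC80 β-PEA-stimulated wells | reagent = EC80 β-phenethylamine stimulus | read-out basis = percent inhibition of PEA-evoked calcium signal, max/basal emission ratio | schedule = seeding 17-24 h prior, 75-min 37 °C, 30-min RT dye loading | signal = kinetic Fluo-8 calcium fluorescence measurement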
TAAR1 agonist: human TAAR1 agonism; Q96RJ0; CHO RD-HGA16 TAAR1, Fluo-8 calcium fluorescence; vehicle wells 0%, saturating PEA agonist 100%; activation, % at 3 µM; 360,000 tested, 0.99% active; AID 624467;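 active = activation above the mean activation of all test compounds in the run plus 3 SD, cut at about 38% in these data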
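test system = CHO RD-HGA16 cells carrying human TAAR1 plus Gα16 | schedule = 17-24 h seeding, 75 min 37 °C dye, 30 min RT | compound dosing = 3 µM single concentration | control set = DMSO and PEA EC100 | replicates = n 1 | signal = Fluo-8 fluorescence, 5 s baseline then 140 s kinetic read | measure = percent activation vs PEA EC100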
CHRM1 agonist: human M1 muscarinic receptor agonism; AID 588814; activation, % at 3 µM; CHO-K1 hM1, Fluo-8 calcium fluorescence, agonist mode; 0% DMSO, 100% acetylcholine EC100; 360,000 tested, 0.33% active; P11229;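 active = activation above the run's mean compound activation plus 3 SD, cut at about 16% in these data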;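 note: peak over basal fluorescence ratio within a 140 s kinetic read after compound addition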
CHRM1 antagonist: antagonists of human M1 muscarinic receptor. P11229. CHO-K1 hM1, Fluo-8 calcium fluorescence, ACh EC80 antagonist. inhibition, % at 3 µM. 360,000 tested, 1.3% active. AID 588852;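 active = percent inhibition above its own plate's cutoff, namely the mean of that plate's compound wells plus 3 SD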;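 note: peak over basal fluorescence ratio during 140 s after agonist addition; 0% = ACh EC80 plus DMSO and 100% = DMSO alone without agonist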
M1 PAM: human CHRM1 positive allosteric modulation | P11229 | CHO-K1 hM1, Fluo-8 calcium fluorescence, ACh EC20; 0% = ACh EC20, 100% = maximal ACh | activation, % at 3 µM | 360,000 tested, 0.088% active; in the data active = activation above about 19%, passing the limit was not always enough
Starred values were filed as active, the others as inactive. Rows were chosen to be rich in hits. Some 3.4% of all compounds tested hit in one or more screens of this group.

`CCOc1cc(/C=C2/SC(=O)N(CC(=O)N3CCc4ccccc4C3)C2=O)ccc1OCC(=O)O` gave TAAR1 antagonist 7.7, TAAR1 agonist 5.5, CHRM1 agonist 2.3, CHRM1 antagonist -13.4 and M1 PAM 19.2*.
Screening COc1ccccc1OCC(=O)NNC(=O)C1CCN(c2ncnc3sc(C)c(C)c23)CC1 returned TAAR1 antagonist 43.8, TAAR1 agonist 8.7, CHRM1 agonist -2.5, CHRM1 antagonist 11.7 and M1 PAM -11.7.
Screening Brc1cc2c(cc1Br)OCCOCCOCCOCCO2 returned TAAR1 antagonist 0.9, TAAR1 agonist 0.0, CHRM1 agonist -6.5, CHRM1 antagonist -8.9 and M1 PAM 2.2.
For CCN(CC)C(=O)c1ncn2c1C(=O)N[C@@H](C)C2 the results were TAAR1 antagonist -7.2 and TAAR1 agonist 1.4.
`c1ccc(Nc2nc(NCC3CCCO3)c3ccccc3n2)cc1` (stereo unspecified) gave TAAR1 antagonist 2.8, TAAR1 agonist 51.6*, CHRM1 agonist -14.2, CHRM1 antagonist 12.0 and M1 PAM -30.8.
For O=Cc1coc([B-](F)(F)F)c1 the results were TAAR1 antagonist -16.9 and TAAR1 agonist 4.8.
Screening C=CC(=O)Nc1cccc(Oc2nc(Nc3ccc(N4CCN(C)CC4)cc3OC)ncc2Cl)c1 returned TAAR1 antagonist 4.3 and TAAR1 agonist 7.8.
Screening COc1cccc(NC(=O)c2oc3ccc(S(=O)(=O)N4CCOCC4)cc3c2C)c1 returned TAAR1 antagonist 52.1*, TAAR1 agonist 18.9, CHRM1 agonist 0.8, CHRM1 antagonist 23.8 and M1 PAM -6.3.
`COc1cc2c(-c3ccc4cc[nH]c4c3)c(-c3ccsc3)oc(=O)c2cc1OC` gave TAAR1 antagonist 6.0, TAAR1 agonist 12.7, CHRM1 agonist -11.7, CHRM1 antagonist 36.6* and M1 PAM -25.2.
Screening O=C1c2ccccc2-c2onc3ccc(NCc4ccco4)c1c23 returned CHRM1 agonist 36.4*, CHRM1 antagonist 43.6* and M1 PAM -13.3.
Screening Cc1cc(C)nc(/N=C(\N)Nc2ccc(S(N)(=O)=O)cc2)n1 returned TAAR1 antagonist 5.1, TAAR1 agonist 3.0, CHRM1 agonist -13.1, CHRM1 antagonist -4.8 and M1 PAM 10.4.
For CCOc1cc(CNCc2ccccc2)ccc1OCc1ccc(Cl)cc1 the results were TAAR1 antagonist 47.3, TAAR1 agonist 48.3*, CHRM1 agonist 0.1, CHRM1 antagonist 5.2 and M1 PAM 1.6.
`Nc1c(-c2ccc(C(F)(F)F)cc2)nc2ncccn12` gave TAAR1 antagonist -27.9 and TAAR1 agonist -0.9.
COc1ccc(C)cc1N/C(N)=N/c1nc(C)cc(C)n1 was read as TAAR1 antagonist -10.7, TAAR1 agonist 17.6, CHRM1 agonist -10.6, CHRM1 antagonist -7.7 and M1 PAM 6.9.
Screening CC(Oc1ccc(Cl)cc1Cl)c1nc(-c2ccc(NC(=O)c3cccnc3)cc2)no1 (stereo unspecified) returned TAAR1 antagonist 57.1*, TAAR1 agonist 9.4, CHRM1 agonist -4.4, CHRM1 antagonist -6.7 and M1 PAM -2.3.
`Fc1cccc(Cc2c(-c3ccco3)nc3c(Cl)cc(C(F)(F)F)cn23)c1` gave TAAR1 antagonist -17.8, TAAR1 agonist 2.7, CHRM1 agonist 0.1, CHRM1 antagonist -31.0 and M1 PAM 8.5.
C[C@@H]1CNC(=O)c2c(C(=O)N(C)Cc3ccccc3)ncn21 was read as TAAR1 antagonist -10.2 and TAAR1 agonist 3.7.
`Cc1ccccc1Cc1c(C)nc2nc(SCC(=O)NCCCN3CCCC3)nn2c1C` gave TAAR1 antagonist -1.9, TAAR1 agonist 0.1, CHRM1 agonist -11.4, CHRM1 antagonist 50.0* and M1 PAM -31.4.
CCC(C)(C)c1ccc(OCCCC[n+]2cccc(C)c2C)c(C(C)(C)CC)c1 was read as TAAR1 antagonist -16.1, TAAR1 agonist 21.5, CHRM1 agonist -8.0, CHRM1 antagonist 73.2* and M1 PAM -24.3.
`CCOC(=O)C(Cc1ccc(NC(=O)/C(=C/c2ccc(OC(C)=O)cc2)NC(C)=O)cc1)N1C(=O)c2ccccc2C1=O` (stereo unspecified) gave TAAR1 antagonist 48.8*, TAAR1 agonist 11.0, CHRM1 agonist -2.4, CHRM1 antagonist 27.3* and M1 PAM -7.1.
COc1ccc(Cn2c(-c3ccc(OC)cc3)n[nH]c2=S)cc1 was read as TAAR1 antagonist -11.8, TAAR1 agonist 2.9, CHRM1 agonist -3.6, CHRM1 antagonist -17.8 and M1 PAM 10.6.
For N#CC1(c2ccccc2)CCC(NCCc2ccccc2)CC1 (stereo unspecified) the results were TAAR1 antagonist 8.6, TAAR1 agonist 40.7*, CHRM1 agonist -9.9, CHRM1 antagonist 34.7 and M1 PAM -27.4.
Screening CC(=O)NCCc1nc2ccccc2n1CCOc1ccccc1 returned TAAR1 antagonist -22.9, TAAR1 agonist 39.1*, CHRM1 agonist -1.4, CHRM1 antagonist -6.5 and M1 PAM 6.3.
For CCSc1nsc(NC(=O)Nc2ccccc2F)n1 the results were TAAR1 antagonist 23.4, TAAR1 agonist 13.7, CHRM1 agonist 3.6, CHRM1 antagonist 21.9 and M1 PAM -11.6.
CC(OCCN1CCCC1)(c1ccc(F)cc1)c1ccc(F)cc1 was read as TAAR1 antagonist 5.2, TAAR1 agonist 5.3, CHRM1 agonist -8.2, CHRM1 antagonist 92.3* and M1 PAM -19.9.
CCc1ccc(-c2cc(C(=O)N/N=C/c3ccccn3)[nH]n2)cc1 was read as TAAR1 antagonist 1.1, TAAR1 agonist 10.3, CHRM1 agonist -3.0, CHRM1 antagonist -0.9 and M1 PAM 3.7.
`O=C(CN1CCN(Cc2ccc3c(c2)OCO3)CC1)Nc1ccc(F)cc1` gave TAAR1 antagonist -21.9, TAAR1 agonist 41.4*, CHRM1 agonist -9.4, CHRM1 antagonist 30.5 and M1 PAM 1.0.
`CCOC(=O)N1CCN(c2ncnc3c2[nH]c2ccc(F)cc23)CC1` gave TAAR1 antagonist 17.2, TAAR1 agonist 23.5, CHRM1 agonist 2.8, CHRM1 antagonist 27.7* and M1 PAM -15.3.
Screening OCC1CCCN(c2nc(CN3CCCCC3)nc3scc(-c4ccccc4)c23)C1 (stereo unspecified) returned TAAR1 antagonist -17.8, TAAR1 agonist 3.4, CHRM1 agonist -9.6, CHRM1 antagonist 2.1 and M1 PAM -4.4.
